{
  "source": "ChEMBL document CHEMBL4725316",
  "about": "“Discovery of novel anti-breast cancer agents derived from deguelin as inhibitors of heat shock protein 90 (HSP90)” (Bioorg Med Chem Lett, 2020)",
  "key": {"BT-474 [1]": {"tested_on": "BT-474", "experiment": "Cytotoxicity against human BT-474 cells assessed as reduction in cell viability at 10 uM incubated for 72 hrs by MTS assay relative to control", "assay_type": "functional", "conditions": "BT-474, read-out: INH", "outline": "(§1)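 Single-concentration primary screen: trastuzumab-sensitive BT474, trastuzumab-resistant JIMT-1 (HER2-positive breast cancer) or normal human embryonic kidney HEK293 cells exposed to compound at 10 μM for 72 h; viability by MTS assay versus DMSO control. Mean ± SEM of at least three independent experiments; Student's t-test.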"}, "JIMT-1 [2]": {"tested_on": "JIMT-1", "experiment": "Cytotoxicity against human JIMT-1 cells assessed as reduction in cell viability at 10 uM incubated for 72 hrs by MTS assay relative to control", "assay_type": "functional", "conditions": "JIMT-1, read-out: INH", "outline": "as §1"}, "[3]": {"biological_target": "T1, Heat shock protein HSP90 (Homo sapiens) (UniProt P07900+P08238)", "experiment": "Inhibition of HSP90 in human JIMT-1 cells assessed as reduction in EGFR expression at 5 uM incubated for 72 hrs by immunoblot analysis", "assay_type": "cell-based", "outline": "(§2)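 BT474 and JIMT-1 cells treated 72 h with indicated compound concentrations or vehicle; 30 μg total lysate protein resolved by SDS-PAGE and immunoblotted for HER2, phospho-HER2 (Tyr1221/1222), EGFR, phospho-EGFR (Tyr1068), survivin, HSP90 and HSP70, with actin as loading control.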"}, "[4]": {"biological_target": "T1, Heat shock protein HSP90 (Homo sapiens)", "experiment": "Inhibition of HSP90 in human BT-474 cells assessed as reduction in HER2 expression at 10 uM incubated for 72 hrs by immunoblot analysis", "assay_type": "cell-based", "outline": "as §2"}, "[5]": {"biological_target": "T1, Heat shock protein HSP90 (Homo sapiens)", "experiment": "Inhibition of HSP90 in human BT-474 cells assessed as reduction in HER2 phosphorylation at 10 uM incubated for 72 hrs by immunoblot analysis", "assay_type": "cell-based", "outline": "as §2"}, "[6]": {"biological_target": "T1, Heat shock protein HSP90 (Homo sapiens)", "experiment": "Inhibition of HSP90 in human BT-474 cells assessed as reduction in HSP70 expression at 10 uM incubated for 72 hrs by immunoblot analysis", "assay_type": "cell-based", "outline": "as §2"}, "[7]": {"biological_target": "T1, Heat shock protein HSP90 (Homo sapiens)", "experiment": "Inhibition of HSP90 in human JIMT-1 cells assessed as reduction in HSP90 expression at 5 uM incubated for 72 hrs by immunoblot analysis", "assay_type": "cell-based", "outline": "as §2"}, "[8]": {"biological_target": "T1, Heat shock protein HSP90 (Homo sapiens)", "experiment": "Inhibition of HSP90 in human BT-474 cells assessed as reduction in EGFR expression at 10 uM incubated for 72 hrs by immunoblot analysis", "assay_type": "cell-based", "outline": "as §2"}, "BT-474 [9]": {"tested_on": "BT-474", "experiment": "Cytotoxicity against human BT-474 cells assessed as reduction in cell viability incubated for 72 hrs by MTS assay", "assay_type": "functional, cell-based", "outline": "(§3)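 Dose-response in BT474 (trastuzumab-sensitive) and JIMT-1 (trastuzumab-resistant) HER2-positive breast cancer cells: compound at 0.1, 0.5, 1, 5, 10 or 20 μM for 72 h, viability by MTS assay. IC50 with 95% confidence intervals calculated from the curves; mean ± SEM of at least three independent experiments, one-way ANOVA with Bonferroni post hoc test versus DMSO control.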"}, "[10]": {"biological_target": "T1, Heat shock protein HSP90 (Homo sapiens)", "experiment": "Inhibition of HSP90 in human JIMT-1 cells assessed as reduction in HER2 phosphorylation at 5 uM incubated for 72 hrs by immunoblot analysis", "assay_type": "cell-based", "outline": "as §2"}, "[11]": {"biological_target": "T1, Heat shock protein HSP90 (Homo sapiens)", "experiment": "Inhibition of HSP90 in human BT-474 cells assessed as reduction in survivin expression at 10 uM incubated for 72 hrs by immunoblot analysis", "assay_type": "cell-based", "outline": "as §2"}, "JIMT-1 [12]": {"tested_on": "JIMT-1", "experiment": "Cytotoxicity against human JIMT-1 cells assessed as reduction in cell viability incubated for 72 hrs by MTS assay", "assay_type": "functional, cell-based", "outline": "as §3"}, "[13]": {"biological_target": "T1, Heat shock protein HSP90 (Homo sapiens)", "experiment": "Inhibition of HSP90 in human BT-474 cells assessed as reduction in HSP90 expression at 10 uM incubated for 72 hrs by immunoblot analysis", "assay_type": "cell-based", "outline": "as §2"}, "[14]": {"biological_target": "T1, Heat shock protein HSP90 (Homo sapiens)", "experiment": "Inhibition of HSP90 in human JIMT-1 cells assessed as reduction in survivin expression at 5 uM incubated for 72 hrs by immunoblot analysis", "assay_type": "cell-based", "outline": "as §2"}, "[15]": {"biological_target": "T1, Heat shock protein HSP90 (Homo sapiens)", "experiment": "Inhibition of HSP90 in human BT-474 cells assessed as reduction in EGFR phosphorylation at 10 uM incubated for 72 hrs by immunoblot analysis", "assay_type": "cell-based", "outline": "as §2"}, "[16]": {"biological_target": "T1, Heat shock protein HSP90 (Homo sapiens)", "experiment": "Inhibition of HSP90 in human JIMT-1 cells assessed as reduction in HSP70 expression at 10 uM incubated for 24 hrs by DAPI staining based confocal microscopy", "assay_type": "cell-based", "outline": "(§4)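 Immunocytochemistry: cells treated 24 h with compound (10 μM) or geldanamycin (0.3 μM), immunostained for HSP70 with DAPI nuclear counterstain, imaged by confocal microscopy at ×500 original magnification.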"}, "[17]": {"biological_target": "T1, Heat shock protein HSP90 (Homo sapiens)", "experiment": "Inhibition of HSP90 in human JIMT-1 cells assessed as reduction in HER2 expression at 5 uM incubated for 72 hrs by immunoblot analysis", "assay_type": "cell-based", "outline": "as §2"}, "[18]": {"biological_target": "T1, Heat shock protein HSP90 (Homo sapiens)", "experiment": "Inhibition of HSP90 in human JIMT-1 cells assessed as reduction in EGFR phosphorylation at 5 uM incubated for 72 hrs by immunoblot analysis", "assay_type": "cell-based", "outline": "as §2"}, "[19]": {"biological_target": "T1, Heat shock protein HSP90 (Homo sapiens)", "experiment": "Inhibition of HSP90 in human JIMT-1 cells assessed as reduction in HSP70 expression at 5 uM incubated for 72 hrs by immunoblot analysis", "assay_type": "cell-based", "outline": "as §2"}, "HEK293": {"tested_on": "HEK293", "experiment": "Cytotoxicity against human HEK293 cells assessed as reduction in cell viability at 10 uM incubated for 72 hrs by MTS assay", "assay_type": "cell-based", "conditions": "hek293, 72 h", "outline": "as §1"}, "[20]": {"biological_target": "T1, Heat shock protein HSP90 (Homo sapiens)", "experiment": "Inhibition of HSP90 in human BT-474 cells assessed as reduction in HSP70 expression at 10 uM incubated for 24 hrs by DAPI staining based confocal microscopy", "assay_type": "cell-based", "outline": "as §4"}},
  "note": "The source made the active and inactive calls. The rule behind the calls is not given here.",
  "data": [
    {"smiles": "COc1cc(NC(=O)c2ccc3c(c2OC)C=CC(C)(C)O3)ccc1OCCCC1CCNCC1", "values": [
      {"measurement": "inhibition at 10 µM", "setting": "BT-474 [1]", "value": "> 50", "unit": "%"},
      {"measurement": "inhibition at 10 µM", "setting": "JIMT-1 [2]", "value": "> 50", "unit": "%"}
    ]},
    {"smiles": "COc1cc(NC(=O)c2ccc3c(c2OC)C=CC(C)(C)O3)ccc1OCCCC1CCCCN1", "note": "(centres undefined)", "values": [
      {"measurement": "inhibition at 10 µM", "setting": "BT-474 [1]", "value": "> 50", "unit": "%"},
      {"measurement": "inhibition at 10 µM", "setting": "JIMT-1 [2]", "value": "> 50", "unit": "%"}
    ]},
    {"smiles": "COc1cc(NC(=O)c2ccc3c(c2OC)C=CC(C)(C)O3)ccc1OCCC1CCCCN1C", "note": "(centres undefined)", "values": [
      {"measurement": "inhibition at 10 µM", "setting": "BT-474 [1]", "value": "> 50", "unit": "%"},
      {"measurement": "inhibition at 10 µM", "setting": "JIMT-1 [2]", "value": "> 50", "unit": "%"}
    ]},
    {"smiles": "COc1cc(NC(=O)c2ccc3c(c2OC)C=CC(C)(C)O3)ccc1OCCC1CCCCN1", "note": "(centres undefined)", "values": [
      {"measurement": "inhibition", "setting": "[3]", "value": "Active"},
      {"measurement": "inhibition", "setting": "[4]", "value": "Active"},
      {"measurement": "inhibition", "setting": "[5]", "value": "Active"},
      {"measurement": "inhibition", "setting": "[6]", "value": "inactive"},
      {"measurement": "inhibition", "setting": "[7]", "value": "inactive"},
      {"measurement": "inhibition", "setting": "[8]", "value": "Active"},
      {"measurement": "Activity", "setting": "BT-474 [9]", "value": "Dose-dependent effect"},
      {"measurement": "IC50", "setting": "BT-474 [9]; BT-474, 72 h", "value": 8.53, "unit": "µM"},
      {"measurement": "inhibition", "setting": "[10]", "value": "Active"},
      {"measurement": "inhibition at 10 µM", "setting": "BT-474 [1]", "value": "> 50", "unit": "%"},
      {"measurement": "inhibition", "setting": "[11]", "value": "Active"},
      {"measurement": "Activity", "setting": "JIMT-1 [12]", "value": "Dose-dependent effect"},
      {"measurement": "IC50", "setting": "JIMT-1 [12]; JIMT-1, 72 h", "value": 4.45, "unit": "µM"},
      {"measurement": "inhibition", "setting": "[13]", "value": "inactive"},
      {"measurement": "inhibition", "setting": "[14]", "value": "Active"},
      {"measurement": "inhibition", "setting": "[15]", "value": "Active"},
      {"measurement": "inhibition", "setting": "[16]", "value": "inactive"},
      {"measurement": "inhibition", "setting": "[17]", "value": "Active"},
      {"measurement": "inhibition", "setting": "[18]", "value": "Active"},
      {"measurement": "inhibition", "setting": "[19]", "value": "inactive"},
      {"measurement": "Activity", "setting": "HEK293", "value": "Non-Toxic"},
      {"measurement": "inhibition at 10 µM", "setting": "JIMT-1 [2]", "value": "> 50", "unit": "%"},
      {"measurement": "inhibition", "setting": "[20]", "value": "inactive"}
    ]},
    {"smiles": "COc1cc(NC(=O)c2ccc3c(c2OC)C=CC(C)(C)O3)ccc1OCCCN1CCCCC1", "values": [
      {"measurement": "inhibition at 10 µM", "setting": "BT-474 [1]", "value": "> 50", "unit": "%"},
      {"measurement": "inhibition at 10 µM", "setting": "JIMT-1 [2]", "value": "> 50", "unit": "%"}
    ]},
    {"smiles": "COc1cc(NC(=O)c2ccc3c(c2OC)C=CC(C)(C)O3)ccc1OCC1CCN(C)CC1", "values": [
      {"measurement": "inhibition at 10 µM", "setting": "BT-474 [1]", "value": "> 50", "unit": "%"},
      {"measurement": "inhibition at 10 µM", "setting": "JIMT-1 [2]", "value": "> 50", "unit": "%"}
    ]},
    {"smiles": "COc1cc(NC(=O)c2ccc3c(c2OC)C=CC(C)(C)O3)ccc1OCC1CCNCC1", "values": [
      {"measurement": "inhibition at 10 µM", "setting": "BT-474 [1]", "value": "> 50", "unit": "%"},
      {"measurement": "inhibition at 10 µM", "setting": "JIMT-1 [2]", "value": "> 50", "unit": "%"}
    ]},
    {"smiles": "COc1cc(NC(=O)c2ccc3c(c2OC)C=CC(C)(C)O3)ccc1OCCCC1CCN(C)CC1", "values": [
      {"measurement": "inhibition at 10 µM", "setting": "BT-474 [1]", "value": "> 50", "unit": "%"},
      {"measurement": "inhibition at 10 µM", "setting": "JIMT-1 [2]", "value": "> 50", "unit": "%"}
    ]},
    {"smiles": "COc1cc(NC(=O)c2ccc3c(c2OC)C=CC(C)(C)O3)ccc1OCCCC1CCN(CCO)CC1", "values": [
      {"measurement": "inhibition at 10 µM", "setting": "BT-474 [1]", "value": "> 50", "unit": "%"},
      {"measurement": "inhibition at 10 µM", "setting": "JIMT-1 [2]", "value": "> 50", "unit": "%"}
    ]}
  ]
}
